Test results taken from ChEMBL document CHEMBL1122501, “Potential antiatherosclerotic agents. 2. (Aralkylamino)- and (alkylamino) benzoic acid analogues of cetaben” (1983).

Key:
[1] = biological target: T1, Sterol O-acyltransferase 1 (Rattus norvegicus) (UniProt O70536); experiment: In vitro inhibitory activity against acyl coenzyme A:cholesterol acyltransferase (ACAT); set-up: concentration or dose not given beside the values; conditions: concentration not given here
T1 sequence (whole entry): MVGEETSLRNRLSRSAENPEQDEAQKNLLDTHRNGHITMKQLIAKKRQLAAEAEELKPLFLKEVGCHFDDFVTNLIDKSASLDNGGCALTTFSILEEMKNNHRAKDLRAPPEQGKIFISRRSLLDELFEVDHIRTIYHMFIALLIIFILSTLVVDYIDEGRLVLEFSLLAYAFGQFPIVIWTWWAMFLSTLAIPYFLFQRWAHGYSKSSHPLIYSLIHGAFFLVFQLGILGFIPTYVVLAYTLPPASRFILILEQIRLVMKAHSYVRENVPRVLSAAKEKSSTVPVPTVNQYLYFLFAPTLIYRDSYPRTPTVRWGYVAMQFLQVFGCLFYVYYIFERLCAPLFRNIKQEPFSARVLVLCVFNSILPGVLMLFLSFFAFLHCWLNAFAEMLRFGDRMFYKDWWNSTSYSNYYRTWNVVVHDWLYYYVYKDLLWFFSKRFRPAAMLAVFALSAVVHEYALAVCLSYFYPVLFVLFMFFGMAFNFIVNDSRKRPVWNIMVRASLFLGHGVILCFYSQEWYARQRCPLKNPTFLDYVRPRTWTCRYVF
How it was run: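 ACAT enzyme from rat adrenal homogenate in 0.2 M KH2PO4 buffer pH 7.4, 1000g 15 min 5 °C supernatant (microsomal fraction). Supernatant + BSA (50 mg/mL) + compound at final 5.2 μg/mL + buffer preincubated 10 min 37 °C; [14C]oleoyl-CoA (0.4 μCi) added, 30 min 37 °C. Lipids extracted, TLC; cholesteryl ester zone counted. Mean % inhibition vs no-compound control; Student's t test.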

[2] = tested on: Rattus norvegicus; experiment: In vivo triglyceride lowering activity, dosed at 0.03 % of the diet; format: functional
How it was run: (§1)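 Male CFE or CD-1 Sprague-Dawley rats, 140-150 g; 8 per control group, 4 per test group. Compound mixed into ground chow (w/w) via MeOH-CHCl3 (1:3) solution, solvent evaporated; controls got solvent-treated chow. Fed ad libitum 5 days, food intake monitored, killed fed and bled. Serum sterols and triglycerides by adapted autoanalyzer methods; mean percent of control, Student's t test.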

[3] = tested on: Rattus norvegicus; experiment: In vivo triglyceride lowering activity dosed at 0.10 % of the diet; format: functional; how it was run: as §1
[4] = tested on: Rattus norvegicus; experiment: In vivo Sterol lowering activity at dose as 0.01 % of the diet.; format: functional; how it was run: as §1
[5] = tested on: Rattus norvegicus; experiment: In vivo Sterol lowering activity at dose as 0.03 % of the diet.; format: functional; how it was run: as §1
[6] = tested on: Rattus norvegicus; experiment: In vivo Triglyceride lowering activity at dose as 0.01 % of the diet; format: functional; how it was run: as §1
[7] = tested on: Rattus norvegicus; experiment: In vivo sterol lowering activity dosed at 0.10 % of the diet; format: functional; how it was run: as §1
[8] = tested on: Rattus norvegicus; experiment: In vivo Sterol lowering activity at dose as 0.10 % of the diet.; format: functional; how it was run: as §1
[9] = tested on: Rattus norvegicus; experiment: In vivo triglyceride lowering activity, dosed at 0.01 % of the diet.; format: functional; how it was run: as §1
[10] = tested on: Rattus norvegicus; experiment: In vivo Triglyceride lowering activity at dose as 0.03 % of the diet.; format: functional; how it was run: as §1
[11] = tested on: Rattus norvegicus; experiment: In vivo triglyceride lowering activity dosed at 0.05 % of the diet; format: functional; how it was run: as §1
[12] = tested on: Rattus norvegicus; experiment: In vivo Sterol lowering activity at dose as 0.05 % of the diet; format: functional; how it was run: as §1

Row | Compound | inhibition [1] [%] | serum triglycerides, percent of control [2] [%] | serum triglycerides, percent of control [3] [%] | serum sterol, percent of control [4] [%] | serum sterol level, percent of control [5] [%] | Diet [6] [%] | serum sterol, percent of control [7] [%] | serum sterol, percent of control [8] [%] | Diet [9] [%] | Diet [10] [%] | Diet [11] [%] | Diet [12] [%] | Diet [8] [%]
1 | CC(C(=O)O)c1ccc(NCCCc2ccc(Cl)cc2)cc1 (configuration not stated) | 14 | 63 | 33 | 94 | 96 | 63 | 62 | – | – | – | – | – | –
2 | Cc1ccc(CCCNc2ccc(C(=O)O)cc2)cc1 | 49 | 54 | 50 | 90 | 98 | 63 | – | 110 | – | – | – | – | –
3 | CCOC(=O)c1ccc(NCCCCCCc2ccco2)cc1 | 37 | 64 | 60 | 95 | 103 | 68 | – | 90 | – | – | – | – | –
4 | CCOC(=O)c1ccc(NCc2ccc(Cl)cc2)cc1 | 33 | 53 | 50 | 94 | 86 | – | 84 | – | 78 | – | – | – | –
5 | O=C(O)c1ccc(NCCCc2cccc(Br)c2)cc1 | 18 | 67 | 60 | 92 | 91 | 63 | 80 | – | – | – | – | – | –
6 | O=C(O)c1ccc(NCCCCCC(O)c2ccc(Cl)cc2)cc1 (configuration not stated) | 30 | – | 72 | 100 | 100 | – | – | 86 | 85 | 90 | – | – | –
7 | O=C(O)c1ccc(NCCCCCCCc2ccccc2)cc1 | 14 | – | <71 | – | – | – | 91 | – | – | – | <61 | 96 | –
8 | O=C(O)c1ccc(NCCCCCCc2ccco2)cc1 | 21 | – | 51 | 91 | 87 | – | 86 | – | 67 | 61 | – | – | –
9 | CCOC(=O)c1ccc(NCCCc2cccc(Cl)c2)cc1 | 79 | 65 | 56 | 93 | 88 | 65 | 80 | – | – | – | – | – | –
10 | CCOC(=O)c1ccc(NCCCc2ccc(OC)cc2)cc1 | 54 | 59 | 60 | 97 | 90 | – | 86 | – | 82 | – | – | – | –
11 | CCOC(=O)c1ccc(NCc2cccs2)cc1 | 44 | – | – | 104 | 98 | – | – | – | 94 | 78 | – | – | –
12 | CCOC(=O)c1ccc(NCCCc2cccc(F)c2)cc1 | 50 | 55 | 37 | 91 | 88 | 78 | 77 | – | – | – | – | – | –
13 | CCOC(=O)C(C)c1ccc(NCCCc2ccc(Cl)cc2)cc1 (configuration not stated) | 85 | 48 | 42 | 86 | 89 | 57 | – | 75 | – | – | – | – | –
14 | O=C(O)c1ccc(NCCCc2ccc(Cl)c(Cl)c2)cc1 | 19 | 70 | 63 | 96 | 89 | – | 73 | – | 79 | – | – | – | –
15 | CCOC(=O)c1ccc(NCCCc2ccc(C)cc2)cc1 | 31 | 54 | 68 | 127 | 103 | 72 | 122 | – | – | – | – | – | –
16 | O=C(O)c1ccc(NCCc2ccc(Cl)cc2)cc1 | 6 | – | 67 | 106 | 90 | – | – | 105 | 114 | 91 | – | – | –
17 | O=C(O)c1ccc(NCCCc2ccccc2[N+](=O)[O-])cc1 | 2 | – | 77 | 88 | 83 | – | 83 | – | 84 | 103 | – | – | –
18 | O=C(O)c1ccc(NC/C=C/c2ccc(Cl)cc2)cc1 | 26 | 48 | 54 | 83 | 92 | – | – | 90 | 95 | – | – | – | –
19 | O=C(O)Cc1ccc(NCCCc2ccc(Cl)cc2)cc1 | 9 | – | 61 | 83 | 85 | – | – | 82 | 111 | 95 | – | – | –
20 | CCOC(=O)c1ccc(NCCCc2ccc(Cl)c(Cl)c2)cc1 | 43 | – | 66 | 86 | 98 | – | – | 90 | 90 | 98 | – | – | –
21 | O=C(O)c1ccc(NCCCc2cccc(F)c2)cc1 | 18 | 61 | 35 | 94 | 97 | 53 | – | – | – | – | – | – | 90
22 | CCOC(=O)c1ccc(NCCCc2ccccc2N)cc1 | 43 | – | 69 | 103 | 96 | – | – | 98 | 83 | 97 | – | – | –
23 | CCOC(=O)c1ccc(NCCCCCCc2ccc(Cl)cc2)cc1 | 30 | 68 | 50 | 99 | 95 | 73 | – | 85 | – | – | – | – | –
24 | O=C(O)c1cccc(NCCCc2ccc(Cl)cc2)c1 | 0 | – | 37 | 103 | 89 | – | – | 92 | 80 | 93 | – | – | –
25 | O=C(O)c1ccc(C(=O)O)c(NCCCc2ccc(Cl)cc2)c1 | 0 | 57 | 51 | 102 | 100 | – | – | 103 | 72 | – | – | – | –
26 | O=[N+]([O-])c1ccc(CCCNc2ccccc2)cc1 | 46 | 61 | 49 | 90 | 88 | – | – | 87 | 90 | – | – | – | –
27 | CCOC(=O)c1cccc(NCCCc2ccc(Cl)cc2)c1 | 50 | 62 | 59 | 96 | 93 | 75 | – | 96 | – | – | – | – | –
28 | CCOC(=O)c1ccc(NC/C=C/c2ccc(Cl)cc2)cc1 | 23 | 45 | 46 | 93 | 100 | 64 | – | 78 | – | – | – | – | –
